One data set deals with Furin (Homo sapiens, UniProt P09958). As to the kind of experiment: Inhibition of recombinant soluble human furin using Phac-Arg-Val-Arg-Arg-AMC fluorogenic substrate. A digest of the protocol:
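Enzyme kinetic assay under standard conditions at pH 7.0, using recombinant soluble human furin and the fluorogenic AMC substrate. Inhibition constants were determined from the kinetics.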

In the next data set the test system is Human orthopneumovirus. As to the kind of experiment: Antiviral activity against RSV A2 infected in A549 cells assessed as reduction in plaque formation incubated for 72 hrs upto 10 uM followed by viral infection at MOI of 1 for 1 hr by multicycle replication assay. Type of data set: functional, organism-based. To be noted: human respiratory syncytial virus, dose microM <=10, time 72.0 hrs. A digest of the protocol: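 A549 human lung cells were inoculated with RSV A2 at MOI 1 for 1 h, washed, then kept with inhibitor at 0.5–10 μM (0.1–2.5 μM for one compound) or without inhibitor. Supernatants were collected at 16, 24, 48 and 72 h post infection. Titres (PFU/mL) were read by plaque assay, mean ± standard deviation, n = 3.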

Data set [1] is described as follows: Toxicity in rat assessed as mortality at 1 mg/kg, iv. The note with it: in vivo. The format is organism-based.
The nature of data set [2]: Total body clearance in Sprague-Dawley rat at 2.5 mg/kg, ip. Type of data set: ADME, organism-based. The note with it: in vivo. A digest of the protocol:
(§1)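 Rat pharmacokinetics: single intravenous dose of 1 mg/kg or intraperitoneal dose of 2.5 mg/kg. Plasma inhibitor levels were followed over time, and half-life and total body clearance were derived for each route. Cmax and time to Cmax were also derived after intraperitoneal dosing.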

A short description of data set [3]: Cmax in Sprague-Dawley rat at 2.5 mg/kg, ip. The format is ADME, organism-based. More on the design: route intraperitoneal, dose 2.5 mg/kg. The note with it: in vivo. The essentials:
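Rats received a single intraperitoneal dose of 2.5 mg/kg. Plasma drug levels were followed over time, and half-life, total body clearance, and peak plasma concentration with its time were derived from the concentration–time profile.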

The subject of the next data set is dengue virus type 2. The experiment in a line: Antiviral activity against DENV-2 infected in african green monkey Vero 76 cells assessed as virus titer reduction incubated for 48 hrs by plaque assay. The format is functional, organism-based.
The nature of data set [4]: Half life in Sprague-Dawley rat at 2.5 mg/kg, ip. Type of data set: ADME, organism-based. The note with it: in vivo. The essentials:
as §1

A further data set deals with West Nile virus. As to the kind of experiment: Antiviral activity against West Nile virus infected in […] cells assessed as virus titer reduction incubated for 48 hrs by plaque assay. Type of data set: functional, organism-based. To be noted: Vero 76, 48 h. The essentials:
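Huh-7 cells infected with dengue virus type 2 (strain 16681) or West Nile virus, then cultured with inhibitor. Supernatants were collected 48 h post-infection and titrated by plaque assay on VeroE6 cells (n = 2, mean ± standard deviation). EC50 was calculated from the titer data.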

The nature of data set [5]: Cytotoxicity against african green monkey Vero 76 cells by Cell Titer Glo assay. The format is cell-based. To be noted: chlorocebus sabaeus.
The nature of data set [6]: Total body clearance in Sprague-Dawley rat at 1 mg/kg, iv. Type of data set: ADME, organism-based. To be noted: in vivo. A digest of the protocol: as §1
A short description of data set [7]: Plasma concentration in Sprague-Dawley rat at 2.5 mg/kg, ip measured after 3 hrs. Type of data set: ADME, organism-based.
A short description of data set [8]: Half life in Sprague-Dawley rat at 1 mg/kg, iv. Type of data set: ADME, organism-based. The note with it: in vivo. The essentials:
as §1

The next data set deals with Prothrombin (Bos taurus, UniProt P00735). The experiment in a line: Inhibition of bovine thrombin using Tos-Gly-Pro-Arg-AMC as substrate by fluorescence assay.
The next data set deals with Coagulation factor X (Homo sapiens, UniProt P00742). The experiment in a line: Inhibition of human factor Xa using Mes-Darg-Pro-Arg-AMC as flurogenic substrate by fluorescence assay.
Chain of Coagulation factor X (P00742 41-179 limits assumed): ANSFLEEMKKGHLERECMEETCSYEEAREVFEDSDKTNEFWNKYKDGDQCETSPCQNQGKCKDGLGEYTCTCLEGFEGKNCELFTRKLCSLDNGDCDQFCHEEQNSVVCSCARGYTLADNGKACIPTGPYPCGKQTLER
Chain of Coagulation factor X (P00742 235-488 limits assumed): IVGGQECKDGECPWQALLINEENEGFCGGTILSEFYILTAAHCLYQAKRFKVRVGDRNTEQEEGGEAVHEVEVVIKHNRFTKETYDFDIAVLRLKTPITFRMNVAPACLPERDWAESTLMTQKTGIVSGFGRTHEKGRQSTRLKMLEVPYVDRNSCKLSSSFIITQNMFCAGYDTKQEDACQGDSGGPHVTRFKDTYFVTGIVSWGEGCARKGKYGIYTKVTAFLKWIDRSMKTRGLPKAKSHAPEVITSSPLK
Another data set concerns the target Plasminogen (Homo sapiens, UniProt P00747). As to the kind of experiment: Inhibition pf human plasmin using Mes-Darg-Phe-Arg-AMC as substrate by fluorescence assay.

Active and inactive are the calls of the source. The rule behind the calls is not given here.

Chain of Furin (P09958 whole entry): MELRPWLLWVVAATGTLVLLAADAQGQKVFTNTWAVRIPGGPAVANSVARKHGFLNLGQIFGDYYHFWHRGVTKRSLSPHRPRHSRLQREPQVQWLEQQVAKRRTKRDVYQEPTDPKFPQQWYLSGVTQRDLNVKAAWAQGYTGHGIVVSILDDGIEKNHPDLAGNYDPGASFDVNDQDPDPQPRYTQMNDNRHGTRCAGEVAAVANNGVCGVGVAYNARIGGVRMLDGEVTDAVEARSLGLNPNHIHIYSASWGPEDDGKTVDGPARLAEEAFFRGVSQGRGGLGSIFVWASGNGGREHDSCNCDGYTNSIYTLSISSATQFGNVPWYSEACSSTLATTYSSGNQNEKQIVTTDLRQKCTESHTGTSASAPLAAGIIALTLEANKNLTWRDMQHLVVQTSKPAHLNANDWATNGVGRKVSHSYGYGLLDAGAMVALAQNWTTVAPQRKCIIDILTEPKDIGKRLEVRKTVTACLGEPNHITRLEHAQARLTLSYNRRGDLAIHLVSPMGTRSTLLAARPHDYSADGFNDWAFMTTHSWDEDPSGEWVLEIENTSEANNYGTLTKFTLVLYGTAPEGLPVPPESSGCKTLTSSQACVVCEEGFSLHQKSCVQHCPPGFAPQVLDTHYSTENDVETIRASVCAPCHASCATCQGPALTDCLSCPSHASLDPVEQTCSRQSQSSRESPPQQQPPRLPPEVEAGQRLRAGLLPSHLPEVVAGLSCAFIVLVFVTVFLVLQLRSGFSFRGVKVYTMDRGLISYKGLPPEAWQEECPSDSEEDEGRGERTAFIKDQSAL
Chain of Plasminogen (P00747 97-580 limits assumed): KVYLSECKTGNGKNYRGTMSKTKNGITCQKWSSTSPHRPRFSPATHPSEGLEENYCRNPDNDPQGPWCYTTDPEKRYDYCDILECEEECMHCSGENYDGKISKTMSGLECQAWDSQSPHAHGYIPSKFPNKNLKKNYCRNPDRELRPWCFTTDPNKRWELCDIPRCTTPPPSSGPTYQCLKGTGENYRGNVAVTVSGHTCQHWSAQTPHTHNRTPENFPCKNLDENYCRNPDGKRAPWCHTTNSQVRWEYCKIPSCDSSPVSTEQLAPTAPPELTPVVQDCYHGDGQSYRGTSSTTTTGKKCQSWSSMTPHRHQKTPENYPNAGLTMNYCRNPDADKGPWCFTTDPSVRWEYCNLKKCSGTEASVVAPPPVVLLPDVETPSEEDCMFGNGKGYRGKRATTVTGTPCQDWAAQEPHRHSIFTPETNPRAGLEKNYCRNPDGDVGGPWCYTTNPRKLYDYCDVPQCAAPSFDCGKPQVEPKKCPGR
Chain of Plasminogen (P00747 581-810 limits assumed): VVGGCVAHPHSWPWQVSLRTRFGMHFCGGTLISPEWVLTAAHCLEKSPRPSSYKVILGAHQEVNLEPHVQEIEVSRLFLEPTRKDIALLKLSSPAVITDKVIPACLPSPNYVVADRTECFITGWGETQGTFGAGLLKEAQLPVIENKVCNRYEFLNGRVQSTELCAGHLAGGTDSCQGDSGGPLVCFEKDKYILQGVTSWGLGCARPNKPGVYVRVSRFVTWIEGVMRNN

In the case of `CC(C)(C)[C@H](NC(=O)[C@H](CCCNC(=N)N)NC(=O)Cc1ccc(CNC(=N)N)cc1)C(=O)N[C@@H](CCONC(=N)N)C(=O)NCc1ccc(C(=N)N)cc1`, the Ki at Furin was found to be 0.0131 nM.
`CC(C)(C)[C@H](NC(=O)[C@H](CCONC(=N)N)NC(=O)Cc1ccc(CNC(=N)N)cc1)C(=O)N[C@@H](CCCCN)C(=O)NCc1ccc(C(=N)N)cc1`: the outcome in the data set with Human orthopneumovirus was Active. Moreover, on Furin, the inhibition constant Ki worked out at 0.0363 nM.
For the compound `CC(C)(C)[C@H](NC(=O)[C@H](CCONC(=N)N)NC(=O)Cc1ccc(CNC(=N)N)cc1)C(=O)N[C@@H](CCONC(=N)N)C(=O)NCc1ccc(C(=N)N)cc1`, the Activity entry in data set [1] is reported as “Non-Toxic”. In data set [2], the CL/F is 4.55 mL/min/kg. In data set [3], this compound had a maximum concentration (Cmax) of 3160 ng/mL. For the same compound, the concentration giving a half-maximal response (EC50) in the data set on dengue virus type 2 came out at 1500 nM; with West Nile virus it was 1460 nM. Further, the half-life was 1.6 h in data set [4] and 0.9 h in data set [8]. The outcome in the data set on Human orthopneumovirus was Active. The compound also displayed a half-maximal cytotoxic concentration (CC50) in data set [5] above 50000 nM. The compound also showed a clearance in data set [6] of 7.37 mL/min/kg. Further, the concentration at 3 h in data set [7] was above 1000 ng/mL.
With `CC(C)(C)[C@H](NC(=O)[C@H](CCCNC(=N)N)NC(=O)Cc1ccc(CNC(=N)N)cc1)C(=O)N[C@@H](CCCNC(=N)N)C(=O)NCc1ccc(C(=N)N)cc1`, the Ki at Prothrombin, on Coagulation factor X and at Plasminogen was above 3000 nM throughout. Besides, the results for the EC50 in the data set with dengue virus type 2 and with West Nile virus were 760 nM and 910 nM, respectively. Moreover, the outcome with Human orthopneumovirus was Active. In data set [5], the CC50 was above 50000 nM.
For the compound `CC(C)(C)[C@H](NC(=O)[C@H](CCCNC(=N)N)NC(=O)Cc1ccc(CN)cc1)C(=O)N[C@@H](CCONC(=N)N)C(=O)NCc1ccc(C(=N)N)cc1`, the inhibitory constant (Ki) at Furin turned out to be 0.0768 nM.
In the case of `CC(C)(C)[C@H](NC(=O)[C@H](CCONC(=N)N)NC(=O)Cc1ccc(CN)cc1)C(=O)N[C@@H](CCONC(=N)N)C(=O)NCc1ccc(C(=N)N)cc1`, on Furin, the Ki was 0.0342 nM.
Consider `CC(C)(C)[C@H](NC(=O)[C@H](CCONC(=N)N)NC(=O)Cc1ccc(CN)cc1)C(=O)N[C@@H](CCCCN)C(=O)NCc1ccc(C(=N)N)cc1`, for which, in the data set on Human orthopneumovirus, the result was inactive.

What is called Ki is the equilibrium dissociation constant of an inhibitor or competing ligand from its target. By CL/F is commonly meant clearance divided by bioavailability, as obtained after extravascular dosing. One may read the Cmax as the highest concentration seen after dosing. By EC50 is commonly meant the concentration at which the effect is half-maximal. The term half-life denotes how long it takes for the measured level to halve. A word on the CC50: it is the concentration at which the toxic effect on the cells reaches its halfway point. For orientation: clearance means the rate of elimination divided by the concentration.

Values taken from ChEMBL document CHEMBL4680357, “The Basicity Makes the Difference: Improved Canavanine-Derived Inhibitors of the Proprotein Convertase Furin” (ACS Med Chem Lett, 2021).
